Results: ChEMBL document CHEMBL3351454, “Design, synthesis, antimicrobial evaluation and molecular docking studies of some new thiophene, pyrazole and pyridone derivatives bearing sulfisoxazole moiety” (2014)
In brackets after ≈: the same amount, converted by molar mass.

What was measured:
Assay type in all cases: functional
[1] = tested on: Bacillus subtilis; assay: Antimicrobial activity against Bacillis subtilis RCMB 010067 assessed as inhibition zone at 5 mg/ml after 24 hrs; settings: RCMB 010067, 24 h, read-out: IZ
Outline: (§1)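 Agar diffusion on nutrient agar seeded with 10^6 CFU/mL bacteria. Filter-paper disks were loaded with 100 µL of a 5 mg/mL compound solution in DMF, with a DMF-only control. Incubation was 37 °C for 24 h. Inhibition zone in mm (mean ± SD, triplicate plates) was measured beyond the 6 mm diameter.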

[2] = tested on: Staphylococcus epidermidis; assay: Antimicrobial activity against Staphylococcus epidermidis RCMB 010024 assessed as absence of turbidity after 24 hrs; settings: RCMB 010024, 24 h
Outline: (§2)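 Broth microdilution in Müller–Hinton broth. DMF stocks at 1000 µg/mL were diluted in broth to give twofold serial dilutions over 500–0.007 µg/mL. Bacterial inoculum was about 10^6 CFU/mL in 96-well plates, sealed and incubated at 37 °C for 24 h in a humid chamber. MIC was taken as the lowest concentration with no visible turbidity. DMF and uninoculated-medium controls were included. Only compounds giving zones >10 mm were tested.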

[3] = tested on: Bacillus subtilis; assay: Antimicrobial activity against Bacillis subtilis RCMB 010067 assessed as absence of turbidity after 24 hrs; settings: RCMB 010067, 24 h; outline: as §2
[4] = tested on: Streptococcus pneumoniae; assay: Antimicrobial activity against Streptococcus pneumoniae RCMB 010010 assessed as absence of turbidity after 24 hrs; settings: RCMB 010010, 24 h; outline: as §2
[5] = tested on: Streptococcus pneumoniae; assay: Antimicrobial activity against Streptococcus pneumoniae RCMB 010010 assessed as inhibition zone at 5 mg/ml after 24 hrs; settings: RCMB 010010, 24 h, read-out: IZ; outline: as §1
[6] = tested on: Staphylococcus epidermidis; assay: Antimicrobial activity against Staphylococcus epidermidis RCMB 010024 assessed as inhibition zone at 5 mg/ml after 24 hrs; settings: RCMB 010024, 24 h, read-out: IZ; outline: as §1
[7] = tested on: Proteus vulgaris; assay: Antimicrobial activity against Proteus vulgaris RCMB 010085 assessed as inhibition zone at 5 mg/ml after 24 hrs; outline: as §1
[8] = tested on: Escherichia coli; assay: Antimicrobial activity against Escherichia coli RCMB 010052 assessed as absence of turbidity after 24 hrs; outline: as §2
[9] = tested on: Proteus vulgaris; assay: Antimicrobial activity against Proteus vulgaris RCMB 010085 assessed as absence of turbidity after 24 hrs; outline: as §2
[10] = tested on: Klebsiella pneumoniae; assay: Antimicrobial activity against Klebsiella pneumoniae RCMB 010093 assessed as absence of turbidity after 24 hrs; outline: as §2
[11] = tested on: Klebsiella pneumoniae; assay: Antimicrobial activity against Klebsiella pneumoniae RCMB 010093 assessed as inhibition zone at 5 mg/ml after 24 hrs; settings: for zone of inhibition at 5000 µg/mL: RCMB 010093, 24 h, read-out: IZ; outline: as §1
[12] = tested on: Syncephalastrum racemosum; assay: Antifungal activity against Syncephalastrum racemosum RCMB 05922 assessed as inhibition zone at 5 mg/ml after 48 hrs; settings: RCMB 05922, 48 h, read-out: IZ
[13] = tested on: Geotrichum candidum; assay: Antifungal activity against Geotrichum candidum RCMB 05097 assessed as absence of turbidity after 48 hrs; settings: RCMB 05097, 48 h
Outline: as §2, with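 “Sabouraud liquid medium.” for “Müller–Hinton broth.”, “Fungal” for “Bacterial”, “10^4” for “10^6”, “25” for “37”, “48” for “24”, “included.” for “included. Only compounds giving zones >10 mm were tested.”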

[14] = tested on: Aspergillus fumigatus; assay: Antifungal activity against Aspergillus fumigatus RCMB 02568 assessed as inhibition zone at 5 mg/ml after 48 hrs; settings: RCMB 02568, 48 h, read-out: IZ
Outline: (§3)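 Disk diffusion on nutrient agar seeded with 10^4 CFU/mL fungus. Sterile filter-paper disks carried 100 µL of a 5 mg/mL DMF solution, and DMF alone served as control. Plates were incubated at 25 °C for 48 h. Mean inhibition zone in mm ± SD was read beyond the 6 mm diameter, in triplicate.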

[15] = tested on: Geotrichum candidum; assay: Antifungal activity against Geotrichum candidum RCMB 05097 assessed as inhibition zone at 5 mg/ml after 48 hrs; settings: RCMB 05097, 48 h, read-out: IZ; outline: as §3
[16] = tested on: Syncephalastrum racemosum; assay: Antifungal activity against Syncephalastrum racemosum RCMB 05922 assessed as absence of turbidity after 48 hrs; settings: RCMB 05922, 48 h
[17] = tested on: Aspergillus fumigatus; assay: Antifungal activity against Aspergillus fumigatus RCMB 02568 assessed as absence of turbidity after 48 hrs; settings: RCMB 02568, 48 h
Outline: as §2, with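 “Sabouraud liquid medium.” for “Müller–Hinton broth.”, “Fungal” for “Bacterial”, “10^4” for “10^6”, “25” for “37”, “48” for “24”, “included.” for “included. Only compounds giving zones >10 mm were tested.”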

[18] = tested on: Escherichia coli; assay: Antimicrobial activity against Escherichia coli RCMB 010052 assessed as inhibition zone at 5 mg/ml after 24 hrs; settings: RCMB 010052, 24 h, read-out: IZ; outline: as §1

CC1(C)S[C@@H]2[C@H](NC(=O)[C@H](N)c3ccccc3)C(=O)N2[C@H]1C(=O)O [AMPICILLIN]
zone of inhibition at 5000 µg/mL [1]: 32.4 mm
MIC [2]: 0.06 µg/mL (≈ 0.172 µM)
MIC [3]: 0.24 µg/mL (≈ 0.687 µM)
MIC [4]: 0.12 µg/mL (≈ 0.343 µM)
zone of inhibition at 5000 µg/mL [5]: 23.8 mm
zone of inhibition at 5000 µg/mL [6]: 25.4 mm

GENTAMICIN
inhibition zone (IZ) [7]: 23.4 mm
MIC [8]: 1.95 µg/mL
MIC [9]: 0.24 µg/mL
MIC [10]: 0.03 µg/mL
inhibition zone (IZ) [11]: 26.3 mm

Cc1noc(NS(=O)(=O)c2ccc(NC(=O)/C(C#N)=C/N(C)C)cc2)c1C
zone of inhibition at 5000 µg/mL [1]: 21.4 mm
MIC ([8]; RCMB 010052, 24 h): 31.2 µg/mL (≈ 80.2 µM)
MIC [2]: 7.81 µg/mL (≈ 20.1 µM)
zone of inhibition at 5000 µg/mL [12]: 21.1 mm
MIC [13]: 0.98 µg/mL (≈ 2.52 µM)
MIC [3]: 0.98 µg/mL (≈ 2.52 µM)
zone of inhibition at 5000 µg/mL [14]: 18.3 mm
zone of inhibition at 5000 µg/mL [15]: 21.3 mm
MIC [4]: 1.95 µg/mL (≈ 5.01 µM)
zone of inhibition at 5000 µg/mL [5]: 20 mm
MIC ([10]; RCMB 010093, 24 h): 15.6 µg/mL (≈ 40.1 µM)
zone of inhibition at 5000 µg/mL [6]: 18.2 mm
MIC [16]: 0.98 µg/mL (≈ 2.52 µM)
MIC [17]: 7.81 µg/mL (≈ 20.1 µM)
zone of inhibition at 5000 µg/mL [18]: 16.3 mm
zone of inhibition at 5000 µg/mL [11]: 17.1 mm

C[C@@H]1[C@H](O)[C@@H](C)/C=C/C=C/C=C/C=C/C=C/C=C/C=C/[C@H](O[C@@H]2O[C@H](C)[C@@H](O)[C@H](N)[C@@H]2O)C[C@@H]2O[C@](O)(C[C@@H](O)C[C@@H](O)[C@H](O)CC[C@@H](O)C[C@@H](O)CC(=O)O[C@H]1C)C[C@H](O)[C@H]2C(=O)O [AMPHOTERICIN B]
zone of inhibition at 5000 µg/mL [12]: 19.7 mm
MIC [13]: 0.007 µg/mL (≈ 0.00758 µM)
zone of inhibition at 5000 µg/mL [14]: 23.7 mm
zone of inhibition at 5000 µg/mL [15]: 28.7 mm
MIC [16]: 7.81 µg/mL (≈ 8.45 µM)
MIC [17]: 0.12 µg/mL (≈ 0.13 µM)

Cc1noc(NS(=O)(=O)c2ccc(NC(=O)/C(C#N)=N/Nc3ccccc3)cc2)c1C
zone of inhibition at 5000 µg/mL [1]: 18.4 mm
MIC ([8]; RCMB 010052, 24 h): 125 µg/mL (≈ 285 µM)
MIC [2]: 1.95 µg/mL (≈ 4.45 µM)
zone of inhibition at 5000 µg/mL [12]: 17.3 mm
MIC [13]: 7.81 µg/mL (≈ 17.8 µM)
MIC [3]: 7.81 µg/mL (≈ 17.8 µM)
zone of inhibition at 5000 µg/mL [14]: 16.5 mm
zone of inhibition at 5000 µg/mL [15]: 17.8 mm
MIC [4]: 62.5 µg/mL (≈ 143 µM)
zone of inhibition at 5000 µg/mL [5]: 15.5 mm
MIC ([10]; RCMB 010093, 24 h): 3.9 µg/mL (≈ 8.89 µM)
zone of inhibition at 5000 µg/mL [6]: 19.8 mm
MIC [16]: 15.6 µg/mL (≈ 35.6 µM)
MIC [17]: 15.6 µg/mL (≈ 35.6 µM)
zone of inhibition at 5000 µg/mL [18]: 13.5 mm
zone of inhibition at 5000 µg/mL [11]: 19.1 mm

Cc1noc(NS(=O)(=O)c2ccc(N)cc2)c1C [SULFISOXAZOLE]
zone of inhibition at 5000 µg/mL [1]: 20.8 mm
MIC ([8]; RCMB 010052, 24 h): 62.5 µg/mL (≈ 234 µM)
MIC [2]: 7.81 µg/mL (≈ 29.2 µM)
zone of inhibition at 5000 µg/mL [12]: 13.2 mm
MIC [13]: 15.6 µg/mL (≈ 58.5 µM)
MIC [3]: 0.98 µg/mL (≈ 3.67 µM)
zone of inhibition at 5000 µg/mL [14]: 15.1 mm
zone of inhibition at 5000 µg/mL [15]: 16.8 mm
MIC [4]: 1.95 µg/mL (≈ 7.29 µM)
zone of inhibition at 5000 µg/mL [5]: 19.6 mm
MIC ([10]; RCMB 010093, 24 h): 7.81 µg/mL (≈ 29.2 µM)
zone of inhibition at 5000 µg/mL [6]: 17.5 mm
MIC [16]: 125 µg/mL (≈ 468 µM)
MIC [17]: 62.5 µg/mL (≈ 234 µM)
zone of inhibition at 5000 µg/mL [18]: 15.2 mm
zone of inhibition at 5000 µg/mL [11]: 18.2 mm

CCOc1ccc(N/N=C(\C#N)C(=O)Nc2ccc(S(=O)(=O)Nc3onc(C)c3C)cc2)cc1
zone of inhibition at 5000 µg/mL [1]: 20 mm
MIC ([8]; RCMB 010052, 24 h): 31.2 µg/mL (≈ 64.8 µM)
MIC [2]: 7.81 µg/mL (≈ 16.2 µM)
zone of inhibition at 5000 µg/mL [12]: 18.6 mm
MIC [13]: 0.98 µg/mL (≈ 2.03 µM)
MIC [3]: 1.95 µg/mL (≈ 4.04 µM)
zone of inhibition at 5000 µg/mL [14]: 19.3 mm
zone of inhibition at 5000 µg/mL [15]: 21.4 mm
MIC [4]: 1.95 µg/mL (≈ 4.04 µM)
zone of inhibition at 5000 µg/mL [5]: 19.6 mm
MIC ([10]; RCMB 010093, 24 h): 31.2 µg/mL (≈ 64.8 µM)
zone of inhibition at 5000 µg/mL [6]: 17.6 mm
MIC [16]: 3.9 µg/mL (≈ 8.08 µM)
MIC [17]: 3.9 µg/mL (≈ 8.08 µM)
zone of inhibition at 5000 µg/mL [18]: 15.9 mm
zone of inhibition at 5000 µg/mL [11]: 16.3 mm
